Data as given in ChEMBL document CHEMBL5108039, “Piperazine tethered bergenin heterocyclic hybrids: design, synthesis, anticancer activity, and molecular docking studies” (RSC Med Chem, 2022).
pIC50: −log10 of the molar value. Activity calls are given as the source filed them. The rule behind the calls is not given here.

Assays:
[1] = system: SCC-9; experiment: Induction of apoptosis in human SCC-9 cells assessed as late apoptotic cells at 32.4 uM incubated for 24 hrs by Annexin V-FITC/PI staining based flow cytometric analysis (reference value: 1.4 %); assay type: functional
[2] = system: CAL-27; experiment: Cell cycle arrest in human CAL-27 cells assessed as accumulation at G0/G1 phase at 16 uM incubated for 24 hrs by flow cytometry (reference value: 77.6 %); assay type: functional
[3] = system: CAL-27; experiment: Cytotoxicity against human CAL-27 cells assessed as cell growth inhibition; assay type: functional, cell-based
Summary of the method: (§1)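 Compounds were dissolved in sterile DMSO as 10 mg ml−1 stocks and tested for in vitro growth inhibition of human cancer cell lines. Doxorubicin was the standard drug and DMSO (0.01%) the vehicle control. IC50 values are reported as means.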

[4] = system: SCC-9; experiment: Cell cycle arrest in human SCC-9 cells assessed as accumulation at G2/M phase at 32.4 uM incubated for 24 hrs by flow cytometry (reference value: 14.2 %); assay type: functional
[5] = system: CAL-27; experiment: Cell cycle arrest in human CAL-27 cells assessed as accumulation at G2/M phase at 32 uM incubated for 24 hrs by flow cytometry (reference value: 11.9 %); assay type: functional
[6] = system: SCC-9; experiment: Induction of apoptosis in human SCC-9 cells assessed as necrotic cells at 32.4 uM incubated for 24 hrs by Annexin V-FITC/PI staining based flow cytometric analysis (reference value: 0.1 %); assay type: functional
[7] = Cytotoxicity against human BEAS-2B cells assessed as cell growth inhibition; assay type: toxicity, cell-based
Summary of the method: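 Compounds were dissolved in sterile DMSO as 10 mg ml−1 stocks and tested in vitro for cytotoxicity in a cell-line panel, with DMSO (0.01%) as vehicle control and doxorubicin as standard. Mean IC50 values were reported, and the normal lung epithelial cells were tested up to 100 μM.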

[8] = system: SCC-9; experiment: Induction of apoptosis in human SCC-9 cells assessed as upregulation of Bax gene expression at 16 uM by qRT-PCR analysis; assay type: functional, cell-based
[9] = system: CAL-27; experiment: Induction of apoptosis in human CAL-27 cells assessed as downregulation of Oct-4 gene expression at 16 uM by qRT-PCR analysis; assay type: functional, cell-based
Summary of the method: (§2)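 CAL27 cells were treated with test compounds at several concentrations. Relative expression of vimentin, E-cad, Nanog, Oct-4, Bax and BcL-2 was measured by qRT-PCR against vehicle-treated control cells.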

[10] = system: SCC-9; experiment: Cell cycle arrest in human SCC-9 cells assessed as accumulation at S phase at 32.4 uM incubated for 24 hrs by flow cytometry (reference value: 14.4 %); assay type: functional
[11] = system: CAL-27; experiment: Induction of apoptosis in human CAL-27 cells assessed as late apoptotic cells at 32 uM incubated for 24 hrs by Annexin V-FITC/PI staining based flow cytometric analysis (reference value: 0.1 %); assay type: functional
Summary of the method: (§3)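 CAL27 cells were treated with vehicle, doxorubicin or test compounds at 10–63 μM, and apoptosis was assessed by annexin V–FITC/PI staining with flow cytometry. Cells were scored as live, early apoptotic, late apoptotic or necrotic. The vehicle was DMSO (0.01%).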

[12] = system: SCC-9; experiment: Induction of apoptosis in human SCC-9 cells assessed as live cells at 32.4 uM incubated for 24 hrs by Annexin V-FITC/PI staining based flow cytometric analysis (reference value: 95.7 %); assay type: functional
[13] = system: CAL-27; experiment: Cell cycle arrest in human CAL-27 cells assessed as accumulation at S phase at 32 uM incubated for 24 hrs by flow cytometry (reference value: 3.6 %); assay type: functional
[14] = system: CAL-27; experiment: Induction of apoptosis in human CAL-27 cells assessed as upregulation of Bax gene expression at 32 uM by qRT-PCR analysis; assay type: functional, cell-based
Summary of the method: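 CAL27 cells were treated with test agents at different concentrations. Relative mRNA levels of vimentin, E-cad, Nanog, Oct-4, Bax and Bcl-2 were then quantified by qRT-PCR as apoptosis, EMT and stemness markers.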

[15] = system: SCC-9; experiment: Cytotoxicity against human SCC-9 cells assessed as cell growth inhibition; assay type: functional, cell-based; summary of the method: as §1
[16] = system: SCC-9; experiment: Induction of apoptosis in human SCC-9 cells assessed as live cells at 16.2 uM incubated for 24 hrs by Annexin V-FITC/PI staining based flow cytometric analysis (reference value: 95.7 %); assay type: functional
[17] = system: SCC-9; experiment: Induction of apoptosis in human SCC-9 cells assessed as downregulation of vimentin gene expression at 32 uM by qRT-PCR analysis; assay type: functional, cell-based
[18] = system: SCC-9; experiment: Induction of apoptosis in human SCC-9 cells assessed as necrotic cells at 16.2 uM incubated for 24 hrs by Annexin V-FITC/PI staining based flow cytometric analysis (reference value: 0.1 %); assay type: functional
[19] = system: CAL-27; experiment: Cell cycle arrest in human CAL-27 cells assessed as accumulation at S phase at 16 uM incubated for 24 hrs by flow cytometry (reference value: 3.6 %); assay type: functional
[20] = system: SCC-9; experiment: Induction of apoptosis in human SCC-9 cells assessed as upregulation of E-cad gene expression at 32 uM by qRT-PCR analysis; assay type: functional, cell-based
[21] = system: SCC-9; experiment: Induction of apoptosis in human SCC-9 cells assessed as downregulation of Nanog gene expression at 16 uM by qRT-PCR analysis; assay type: functional, cell-based
[22] = system: CAL-27; experiment: Induction of apoptosis in human CAL-27 cells assessed as downregulation of BcL-2 gene expression at 32 uM by qRT-PCR analysis; assay type: functional, cell-based; summary of the method: as §2
[23] = system: SCC-9; experiment: Induction of apoptosis in human SCC-9 cells assessed as downregulation of Nanog gene expression at 32 uM by qRT-PCR analysis; assay type: functional, cell-based
[24] = system: CAL-27; experiment: Induction of apoptosis in human CAL-27 cells assessed as necrotic cells at 32 uM incubated for 24 hrs by Annexin V-FITC/PI staining based flow cytometric analysis (reference value: 0.0 %); assay type: functional
[25] = system: SCC-9; experiment: Induction of apoptosis in human SCC-9 cells assessed as downregulation of Oct-4 gene expression at 32 uM by qRT-PCR analysis; assay type: functional, cell-based
[26] = system: CAL-27; experiment: Induction of apoptosis in human CAL-27 cells assessed as early apoptotic cells at 16 uM incubated for 24 hrs by Annexin V-FITC/PI staining based flow cytometric analysis (reference value: 0.1 %); assay type: functional; summary of the method: as §3
[27] = system: MCF7; experiment: Cytotoxicity against human MCF7 cells assessed as cell growth inhibition; assay type: functional, cell-based; summary of the method: as §1
[28] = system: CAL-27; experiment: Induction of apoptosis in human CAL-27 cells assessed as downregulation of vimentin gene expression at 16 uM by qRT-PCR analysis; assay type: functional, cell-based; summary of the method: as §2
[29] = system: CAL-27; experiment: Induction of apoptosis in human CAL-27 cells assessed as live cells at 16 uM incubated for 24 hrs by Annexin V-FITC/PI staining based flow cytometric analysis (reference value: 99.8 %); assay type: functional; summary of the method: as §3
[30] = system: SCC-9; experiment: Induction of apoptosis in human SCC-9 cells assessed as downregulation of Oct-4 gene expression at 16 uM by qRT-PCR analysis; assay type: functional, cell-based
[31] = system: CAL-27; experiment: Cell cycle arrest in human CAL-27 cells assessed as accumulation at G0/G1 phase at 32 uM incubated for 24 hrs by flow cytometry (reference value: 77.6 %); assay type: functional
[32] = system: CAL-27; experiment: Induction of apoptosis in human CAL-27 cells assessed as downregulation of Nanog gene expression at 16 uM by qRT-PCR analysis; assay type: functional, cell-based; summary of the method: as §2
[33] = system: CAL-27; experiment: Induction of apoptosis in human CAL-27 cells assessed as downregulation of vimentin gene expression at 32 uM by qRT-PCR analysis; assay type: functional, cell-based; summary of the method: as §2

Q: Which Activity [1] does the source give for `COc1ccc(-c2csc(NC(=O)CN3CCN(Cc4c(O)c(OC)c(O)c5c4C(=O)OC4C5O[C@H](CO)[C@@H](O)[C@@H]4O)CC3)n2)cc1` (stereo partly drawn) here?
A: The Activity was 17.5%.

Q: What about the Activity [2] of the same compound?
A: Its Activity is 85.5%.

Q: What about the pIC50 [3] of the same compound?
A: Its pIC50 is 4.80.

Q: What about the Activity [4] of the same compound?
A: Its Activity is 10.5%.

Q: And the Activity [5]?
A: Its Activity is 9.4%.

Q: What about the Activity [6] of the same compound?
A: The Activity was 33.8%.

Q: And the pIC50 [7]?
A: Its pIC50 is under 4.00.

Q: What about the Activity [8] of the same compound?
A: Its Activity is “Active”.

Q: What about the Activity [9] of the same compound?
A: Its Activity is “Active”.

Q: What about the Activity [10] of the same compound?
A: Its Activity is 12.4%.

Q: What about the Activity [11] of the same compound?
A: The Activity was 4.3%.

Q: What about the Activity [12] of the same compound?
A: Its Activity is 42.8%.

Q: And the Activity [13]?
A: Its Activity is 3.1%.

Q: What about the Activity [14] of the same compound?
A: The Activity was “Active”.

Q: What about the pIC50 [15] of the same compound?
A: Its pIC50 is 4.49.

Q: What about the Activity [16] of the same compound?
A: Its Activity is 44.2%.

Q: What about the Activity [17] of the same compound?
A: The Activity was “Active”.

Q: What about the Activity [18] of the same compound?
A: The Activity was 9.2%.

Q: What about the Activity [19] of the same compound?
A: The Activity was 2.1%.

Q: And the Activity [20]?
A: Its Activity is “Active”.

Q: What about the Activity [21] of the same compound?
A: Its Activity is “Active”.

Q: And the Activity [22]?
A: The Activity was “Active”.

Q: What about the Activity [23] of the same compound?
A: The Activity was “Active”.

Q: And the Activity [24]?
A: The Activity was 1.9%.

Q: What about the Activity [25] of the same compound?
A: The Activity was “Active”.

Q: And the Activity [26]?
A: Its Activity is 2.7%.

Q: What about the pIC50 [27] of the same compound?
A: Its pIC50 is under 4.00.

Q: And the Activity [28]?
A: The Activity was “Active”.

Q: What about the Activity [29] of the same compound?
A: The Activity was 94.5%.

Q: And the Activity [30]?
A: Its Activity is “Active”.

Q: What about the Activity [31] of the same compound?
A: The Activity was 87.1%.

Q: And the Activity [32]?
A: The Activity was “Active”.

Q: And the Activity [33]?
A: Its Activity is “Active”.
